The source of these data is ChEMBL document CHEMBL3046951, “Volatile constituents from the leaves of Callicarpa japonica Thunb. and their antibacterial activities” (2004).

In test [1] the test system is Listeria monocytogenes. Nature of the test: Antimicrobial activity against Listeria monocytogenes ATCC 19111 assessed as growth inhibition rate at 3.64 mg/l after 72 hr by spectrophotometry. Conditions: ATCC 19111, 72 h, read-out: GI. In kind it is functional. Put shortly:
(§1)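 L. monocytogenes was grown at 30 °C in tryptic soy broth, subcultured for 18 h, and exposed to pure volatile compounds (>95% purity). Growth was followed by Bioscreen C optical density every 24 h for 72 h against a 10% Tween 80 control.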

The subject of test [2] is Staphylococcus aureus. Nature of the test: Antimicrobial activity against Staphylococcus aureus ATCC 25923 assessed as growth inhibition rate at 3.64 mg/l after 72 hr by spectrophotometry. Type of test: functional. Conditions: ATCC 25923, 72 h, read-out: GI.
The test system of test [3] is Salmonella typhimurium. In words: Antimicrobial activity against Salmonella enterica subsp. enterica serovar Typhimurium ATCC 14028 assessed as growth inhibition rate at 3.64 mg/l after 72 hr by spectrophotometry. In kind it is functional. The settings on record: ATCC 14028, 72 h, read-out: GI. A digest of the protocol: (§2)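 Salmonella Typhimurium ATCC 14028 grown in nutrient broth at 30 °C, precultured 24 h, then subcultured 1:100 for 18 h before testing. Single volatile compounds (>95% pure) were added. OD was read every 24 h over 72 h in a Bioscreen C, with 10% Tween 80 as the comparison control.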

Test [4] concerns Bacillus cereus. Nature of the test: Antimicrobial activity against Bacillus cereus ATCC 11778 assessed as growth inhibition rate at 3.64 mg/l after 72 hr by spectrophotometry. Type of test: functional. Conditions: ATCC 11778, 72 h, read-out: GI. Put shortly:
(§3)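 Pure volatile compounds (purity >95%; one at 90%) were tested against B. cereus ATCC 11778. The strain was grown at 30 °C in nutrient broth for 24 h, then subcultured for 18 h. Optical density was read in a Bioscreen C every 24 h for 72 h, with 10% Tween 80 as the control.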

The test system of test [5] is Vibrio parahaemolyticus. In words: Antimicrobial activity against Vibrio parahaemolyticus ATCC 33844 assessed as growth inhibition rate at 3.64 mg/l after 72 hr by spectrophotometry. In kind it is functional. The settings on record: ATCC 33844, 72 h, read-out: GI.
Test [6] has as its system Escherichia coli. In words: Antimicrobial activity against Escherichia coli O157:H7 ATCC 43894 assessed as growth inhibition rate at 3.64 mg/l after 72 hr by spectrophotometry. In kind it is functional. The settings on record: O157:H7 ATCC 43894, 72 h, read-out: GI.
Test [7] relates to Vibrio parahaemolyticus. In words: Antimicrobial activity against Vibrio parahaemolyticus ATCC 33844 assessed as growth inhibition rate at 4.44 mg/l after 72 hr by spectrophotometry. The settings on record: ATCC 33844, 72 h, read-out: GI. In kind it is functional.
Test [8] deals with Listeria monocytogenes. Nature of the test: Antimicrobial activity against Listeria monocytogenes ATCC 19111 assessed as growth inhibition rate at 4.44 mg/l after 72 hr by spectrophotometry. The settings on record: ATCC 19111, 72 h, read-out: GI. Type of test: functional. Put shortly:
as §1

Test [9] has as its system Escherichia coli. In words: Antimicrobial activity against Escherichia coli O157:H7 ATCC 43894 assessed as growth inhibition rate at 4.44 mg/l after 72 hr by spectrophotometry. The settings on record: O157:H7 ATCC 43894, 72 h, read-out: GI. Type of test: functional.
The test system of test [10] is Staphylococcus aureus. Nature of the test: Antimicrobial activity against Staphylococcus aureus ATCC 25923 assessed as growth inhibition rate at 4.44 mg/l after 72 hr by spectrophotometry. The settings on record: ATCC 25923, 72 h, read-out: GI. Type of test: functional.
The test system of test [11] is Bacillus cereus. In words: Antimicrobial activity against Bacillus cereus ATCC 11778 assessed as growth inhibition rate at 4.44 mg/l after 72 hr by spectrophotometry. In kind it is functional. The settings on record: ATCC 11778, 72 h, read-out: GI. A digest of the protocol:
as §3

Test [12] has as its system Salmonella typhimurium. Nature of the test: Antimicrobial activity against Salmonella enterica subsp. enterica serovar Typhimurium ATCC 14028 assessed as growth inhibition rate at 4.44 mg/l after 72 hr by spectrophotometry. The settings on record: ATCC 14028, 72 h, read-out: GI. In kind it is functional. A digest of the protocol:
as §2

The subject of test [13] is Staphylococcus aureus. Nature of the test: microbe, parasite or virus in culture. Conditions: ATCC 25923, 72 h, read-out: GI.
For test [14], the system named is Vibrio parahaemolyticus. Nature of the test: microbe, parasite or virus in culture. Conditions: ATCC 33844, 72 h, read-out: GI.
Test [15] relates to Escherichia coli. In words: microbe, parasite or virus in culture. The settings on record: O157:H7 ATCC 43894, 72 h, read-out: GI.
For test [16], the system named is Bacillus cereus. Nature of the test: microbe, parasite or virus in culture. The settings on record: ATCC 11778, 72 h, read-out: GI.
Test [17] relates to Listeria monocytogenes. In words: microbe, parasite or virus in culture. Conditions: ATCC 19111, 72 h, read-out: GI.
Test [18] has as its system Salmonella typhimurium. Nature of the test: microbe, parasite or virus in culture. The settings on record: Salmonella enterica, ATCC 14028, 72 h, read-out: GI.
In test [19] the test system is Listeria monocytogenes. In words: Antimicrobial activity against Listeria monocytogenes ATCC 19111 assessed as growth inhibition rate at 1.44 mg/l after 72 hr by spectrophotometry. In kind it is functional. Conditions: ATCC 19111, 72 h, read-out: GI. A digest of the protocol: as §1
For test [20], the system named is Salmonella typhimurium. Nature of the test: Antimicrobial activity against Salmonella enterica subsp. enterica serovar Typhimurium ATCC 14028 assessed as growth inhibition rate at 1.44 mg/l after 72 hr by spectrophotometry. Type of test: functional. Conditions: ATCC 14028, 72 h, read-out: GI. A digest of the protocol: as §2
In test [21] the test system is Staphylococcus aureus. In words: Antimicrobial activity against Staphylococcus aureus ATCC 25923 assessed as growth inhibition rate at 1.44 mg/l after 72 hr by spectrophotometry. Type of test: functional. Conditions: ATCC 25923, 72 h, read-out: GI.
In test [22] the test system is Escherichia coli. Nature of the test: Antimicrobial activity against Escherichia coli O157:H7 ATCC 43894 assessed as growth inhibition rate at 1.44 mg/l after 72 hr by spectrophotometry. Type of test: functional. The settings on record: O157:H7 ATCC 43894, 72 h, read-out: GI.
Test [23] deals with Vibrio parahaemolyticus. Nature of the test: Antimicrobial activity against Vibrio parahaemolyticus ATCC 33844 assessed as growth inhibition rate at 1.44 mg/l after 72 hr by spectrophotometry. Type of test: functional. The settings on record: ATCC 33844, 72 h, read-out: GI.
The test system of test [24] is Bacillus cereus. Nature of the test: Antimicrobial activity against Bacillus cereus ATCC 11778 assessed as growth inhibition rate at 1.44 mg/l after 72 hr by spectrophotometry. The settings on record: ATCC 11778, 72 h, read-out: GI. Type of test: functional. A digest of the protocol:
as §3

The subject of test [25] is Listeria monocytogenes. Nature of the test: Antimicrobial activity against Listeria monocytogenes ATCC 19111 assessed as growth inhibition rate at 2.36 mg/l after 72 hr by spectrophotometry. The settings on record: ATCC 19111, 72 h, read-out: GI. Type of test: functional. Put shortly:
as §1

The subject of test [26] is Vibrio parahaemolyticus. In words: Antimicrobial activity against Vibrio parahaemolyticus ATCC 33844 assessed as growth inhibition rate at 2.36 mg/l after 72 hr by spectrophotometry. In kind it is functional. Conditions: ATCC 33844, 72 h, read-out: GI.
Test [27] concerns Salmonella typhimurium. In words: Antimicrobial activity against Salmonella enterica subsp. enterica serovar Typhimurium ATCC 14028 assessed as growth inhibition rate at 2.36 mg/l after 72 hr by spectrophotometry. In kind it is functional. The settings on record: ATCC 14028, 72 h, read-out: GI. A digest of the protocol:
as §2

Test [28] deals with Bacillus cereus. In words: Antimicrobial activity against Bacillus cereus ATCC 11778 assessed as growth inhibition rate at 2.36 mg/l after 72 hr by spectrophotometry. Type of test: functional. The settings on record: ATCC 11778, 72 h, read-out: GI. A digest of the protocol:
as §3

Test [29] deals with Escherichia coli. Nature of the test: Antimicrobial activity against Escherichia coli O157:H7 ATCC 43894 assessed as growth inhibition rate at 2.36 mg/l after 72 hr by spectrophotometry. In kind it is functional. Conditions: O157:H7 ATCC 43894, 72 h, read-out: GI.
Test [30] deals with Staphylococcus aureus. Nature of the test: Antimicrobial activity against Staphylococcus aureus ATCC 25923 assessed as growth inhibition rate at 2.36 mg/l after 72 hr by spectrophotometry. Type of test: functional. The settings on record: ATCC 25923, 72 h, read-out: GI.

Take `CCc1ccco1`: the inhibition of growth at 3.64 µg/mL with Listeria monocytogenes [1] turned out to be 0%; in the test on Staphylococcus aureus [2] it was 4.3%; with Salmonella typhimurium [3], 1.6%; in the test on Bacillus cereus [4], 0%; in the test on Vibrio parahaemolyticus [5], 2.3%; with Escherichia coli [6], 0%.

On to `CC1=CC[C@@H]2C[C@H]1C2(C)C` [1R-(+)-ALPHA-PINENE], for which the inhibition of growth at 4.44 µg/mL is 10.7% in the test on Vibrio parahaemolyticus [7]; 0% with Listeria monocytogenes [8]; 0% in the test on Escherichia coli [9]; 20.8% with Staphylococcus aureus [10]; 0% in the test with Bacillus cereus [11]; 5.2% in the test on Salmonella typhimurium [12].

Consider `CCO` [ALCOHOL], for which the inhibition of growth at 104.72 µg/mL was 3.2% with Staphylococcus aureus [13]; 3.9% in the test with Vibrio parahaemolyticus [14]; 2% in the test on Escherichia coli [15]; 0% in the test with Bacillus cereus [16]; 0% with Listeria monocytogenes [17]; 3.4% with Salmonella typhimurium [18].

Consider `CCOC(C)=O` [ETHYL ACETATE], for which the inhibition of growth at 1.44 µg/mL worked out at 0% in the test on Listeria monocytogenes [19]; 9.3% in the test with Salmonella typhimurium [20]; 6.6% in the test on Staphylococcus aureus [21]; 0% in the test on Escherichia coli [22]; 4.5% in the test on Vibrio parahaemolyticus [23]; 0% in the test with Bacillus cereus [24].

Turning to `CCCCC=O` [PENTANAL], the inhibition of growth at 2.36 µg/mL with Listeria monocytogenes [25] is 0%; with Vibrio parahaemolyticus [26] it was 0%; in the test on Salmonella typhimurium [27], 4.2%; in the test with Bacillus cereus [28], 11.3%; in the test with Escherichia coli [29], 0%; in the test with Staphylococcus aureus [30] it was 6.3%.
